This is a sample that favours compounds with a hit; in the whole collection about 3.7% have one here.
JMJD2C inh = human JMJD2C demethylase inhibition; GST-JMJD2C(1-420) H3K9me3 demethylation, DELFIA europium; inhibition, % at 2.35 µM; actives 0.069% (n = 330,000); AID 2099;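 active means more than half of a compound's replicate wells show inhibition beyond 50%, single wells judged on their own value; inconclusive means some, but no more than half, of replicates pass 50% inhibition; inactive means no replicate passes 50% inhibition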;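 further: signal counts dimethyl H3K9 product captured on neutravidin plate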
SR-BI DiI inh = mouse SR-BI HDL lipid transfer inhibition | actives 0.96% (n = 320,000) | inhibition, % at 12.5 µM | ldlA[mSR-BI] CHO cells, DiI-HDL uptake fluorescence, 3 h | AID 488896;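 active means mean replicate inhibition of at least 70% and a set share of replicates each scoring 70 or more; inconclusive means meets just one of the two criteria; inactive means fails both criteria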
Target sequence (Q61009 whole entry, looked up): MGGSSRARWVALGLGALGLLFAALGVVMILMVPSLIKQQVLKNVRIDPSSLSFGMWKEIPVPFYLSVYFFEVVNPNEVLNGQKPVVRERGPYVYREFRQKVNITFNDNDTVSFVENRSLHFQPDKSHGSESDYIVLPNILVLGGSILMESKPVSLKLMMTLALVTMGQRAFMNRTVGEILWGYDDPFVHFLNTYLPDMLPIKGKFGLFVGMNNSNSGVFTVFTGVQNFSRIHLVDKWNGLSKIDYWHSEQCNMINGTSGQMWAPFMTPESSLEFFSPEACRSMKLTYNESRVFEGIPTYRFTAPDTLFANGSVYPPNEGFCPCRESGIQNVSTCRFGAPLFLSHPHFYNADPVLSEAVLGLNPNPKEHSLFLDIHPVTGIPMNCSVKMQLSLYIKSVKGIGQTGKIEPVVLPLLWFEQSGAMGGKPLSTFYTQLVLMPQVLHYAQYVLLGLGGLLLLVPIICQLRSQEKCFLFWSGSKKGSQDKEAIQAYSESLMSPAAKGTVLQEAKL
GAA850 FXN act = activators of GAA850 frataxin (FXN) promoter; actives 0.56% (n = 360,000); HEK293 lucGAA850 FXN promoter luciferase reporter, 24 h; percent of 10 µM SAHA response; activation, % at 6 µM; AID 540364;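 active means activation above the average of all compounds screened plus 3 SD, cutoff fixed separately per campaign, cut at about 7.5% in these data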
SR-BI DiI-HDL act = SR-BI HDL lipid transfer activation. activation, % at 12.5 µM. actives 0.096% (n = 320,000). CHO ldlA[mSR-BI] cells, DiI-HDL uptake fluorescence, 3 h; 100 = double the neutral-control signal. AID 504775;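 active means mean replicate activation of at least 60% and every replicate at or above 60%; inconclusive means mean or all-replicate condition met, but not both; inactive means mean below 60% and not all replicates reaching 60%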
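material = CHO ldlA[mSR-BI] cells | medium = Ham's F12 with 0.5% BSA, HEPES 25 mM, pH 7.4 | reagent = fluorescent DiI-HDL, 10 µg/mL final | compound dosing = single-point compound dose | incubation = 3 h, 37 °C | measured by = bottom-read fluorescence, 550/595 nm | measure = HDL uptake via cellular fluorescence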
AHR act = activates the human aryl hydrocarbon receptor. AID 2796. activation, % at 5 µM. actives 2.5% (n = 320,000). AHR-responsive luciferase reporter cells, luminescence; in the data active means activation above about 47%
Each line names hits and unclear results; the compound was inactive in the other large screens.

CN(C)C(=S)Nn1c(-c2ccccc2)nc2ccccc2c1=O	none
Cc1nnc(SCc2nc3ccccc3s2)n1-c1ccccc1	none
O=C(C1CCCCC1)N1C[C@@H](n2cc(-c3ccc(F)cc3)nn2)[C@H](O)C[C@@H]1c1ccc(Cl)cc1	none (no result: JMJD2C inh, SR-BI DiI inh, SR-BI DiI-HDL act, AHR act)
Cc1nc(NCCc2cnc[nH]2)c2oc3ccccc3c2n1	AHR act 52.9
CCn1c(NCc2c[nH]c3ccccc23)nc2ccccc21	AHR act 48.4
CN(C)c1cccc(Oc2nc3c(c(=O)n(C)c(=O)n3C)n2C)c1	SR-BI DiI inh 89.0
COc1cccc(/C=N/NC(N)=S)c1OCc1cccc(Cl)c1	AHR act 59.7
CC(CNC(=O)CCC(=O)N1CCOc2ccc(Cl)cc21)c1ccccc1 (stereo not drawn)	none
Cc1ccc2c(c1)n([O-])c1c([n+]2=O)CCCC1	none
CC(=O)c1ccc(N2CCN(C(=O)/C=C/c3ccc(S(=O)(=O)N4CCOCC4)cc3)CC2)cc1	none
Cc1ccc(-n2nc(C)c3c2OC(N)=C(C#N)C3c2ccccc2F)cc1 (stereo not drawn)	AHR act 66
Cc1ccc(S(=O)(=O)/N=C2\C=C(NS(=O)(=O)c3ccccc3)C(=O)c3ccccc32)c(C)c1	none (no result: JMJD2C inh, AHR act)
CC(=O)Nc1ccc(NC(=S)NC(=O)c2oc3ccccc3c2C)cc1	none
CSc1nc2sc3c(c2c(=O)n1C)CCC(C)C3 (stereo not drawn)	AHR act 56.0
CCOC(=O)c1nn2c(C(F)(F)F)cc(-c3ccc(OC)cc3)nc2c1Br	SR-BI DiI inh 104
CN(CC(=O)NCc1ccncc1)S(=O)(=O)c1ccc(F)cc1	none
COc1ccc(NC(=O)C[C@H]2C(=O)N(c3ccccc3)C[C@@H]2C)cc1	none (no result: JMJD2C inh, SR-BI DiI inh, SR-BI DiI-HDL act, AHR act)
COc1cc(OC)cc(-c2c(-c3cccs3)c3cc(-c4ccc5c(c4)OCCO5)ccc3n2C)c1	SR-BI DiI inh 78.3
Oc1cccc(C=Nc2cccc3ccccc23)c1O	AHR act 50.8
O=C(CN1CCN(C(=O)c2ccccc2F)CC1)Nc1ccc(Br)cc1	AHR act 56
COc1cccc(N=c2oc3ccc(OC)cc3cc2-c2nc3ccccc3[nH]2)c1	JMJD2C inh inconclusive, AHR act 53.1
Cc1ccccc1OCc1nc(-c2ccc(Br)o2)no1	none
CC(=O)c1ccc(NC(=O)C2CCCN2S(=O)(=O)c2ccc(F)cc2)cc1 (stereo not drawn)	none
CCn1c(NCc2cccs2)nc2ccccc21	none (no result: SR-BI DiI inh, SR-BI DiI-HDL act)
COc1ccccc1C1C(C#N)=C(N)N(N(C)C)C2=C1C(=O)CC(C)(C)C2 (stereo not drawn)	none
CCOc1ccc(-c2nnc3ccc(SCC(=O)Nc4nc5ccc(C)cc5s4)nn23)cc1	AHR act 63.1
Cn1c(SCc2nc3ccccc3c(=O)[nH]2)nc2ccccc21	AHR act 61
CCOC(=O)c1c(NC(=S)Nc2ccccc2)sc2c1CC(C)(C)SC2	SR-BI DiI inh 95.3
Cc1cccc(NS(=O)(=O)c2ccc3c(c2)oc(=O)n3C)c1C	none (no result: AHR act)
COC1Cc2ccccc2N(C(N)=O)c2ccccc21 (stereo not drawn)	AHR act 47.5 (no result: SR-BI DiI inh, SR-BI DiI-HDL act)
CCOc1ccccc1/C=N/NC(=O)c1cccc(Cl)c1	SR-BI DiI inh 86.1
Nc1cccn2c(-c3ccc(Cl)cc3)cnc12	AHR act 70.2
Cc1ccc(NC(=O)c2ccco2)c([N+](=O)[O-])c1	none
Cc1c(O)ccc(/C=N/Nc2nc(-c3cccnc3)nc3ccccc23)c1O	none
CC(=O)Nc1ccc(-c2csc(N/N=C\c3ccncc3)n2)cc1	AHR act 61 (no result: SR-BI DiI inh, SR-BI DiI-HDL act)
COC(=O)[C@]1(CC(C)C)N[C@H](c2ccc(-c3ccc(F)cc3)c(OC)c2)[C@@H]2C(=O)N(C)C(=O)[C@@H]21	SR-BI DiI inh 89
O=C(Nc1ccc2ccccc2c1)c1cccnc1	AHR act 52
Cc1ccc(NC(=O)c2noc(C(C)C)c2[N+](=O)[O-])cc1	none
OC[C@H]1O[C@H](c2nc(-c3nc(-c4cccc(-n5cccc5)c4)no3)cs2)C[C@@H]1O	none (no result: JMJD2C inh, SR-BI DiI inh, SR-BI DiI-HDL act, AHR act)
O=C(Nc1cccc(NC(=O)c2nccc3ccccc23)c1)c1ccco1	AHR act 102
Cn1nc([N+](=O)[O-])nc1S(C)(=O)=O	GAA850 FXN act 18.4 (no result: AHR act)
Clc1ccccc1OCCCCn1ccnc1	AHR act 74
O=C(CCN1C(=O)C2CCCCC2C1=O)Nc1ccc(F)c(F)c1F (stereo not drawn)	none
COc1ccccc1NC(=O)Nc1cc(NC(=O)Nc2ccccc2OC)c(C)nc1C	AHR act 49.1
C=CCOc1ccc(S(C)(=O)=O)cc1	none
Cc1cc(C)nc(NNS(=O)(=O)c2c(F)cc(F)cc2Br)n1	none
Cc1ccsc1C(=O)Nc1nc2ccccc2[nH]1	AHR act 111 (no result: SR-BI DiI inh, SR-BI DiI-HDL act)
Cc1cccc(OCC(=O)NNC(=O)C2CCCCC2C(=O)O)c1 (stereo not drawn)	none
Cc1c(NC(=O)/C(C#N)=C/c2ccc(-c3ccc(Cl)c(Cl)c3)o2)c(=O)n(-c2ccccc2)n1C	SR-BI DiI inh 74
O=C(CSc1n[nH]c(-c2cccnc2)n1)OC1CCCCC1	none
COCCCN1C(=O)N(c2ccc(F)cc2)C(=O)C1CC(=O)Nc1ccc(OC)cc1 (stereo not drawn)	SR-BI DiI inh 75.7
CC(=O)N1CCN(c2ccc(NC(=O)c3ccc(F)cc3)cc2)CC1	none (no result: AHR act)
O=C(N/N=C/c1ccccc1)c1ccc(NC(=O)c2ccc(F)cc2)cc1	none (no result: SR-BI DiI inh, SR-BI DiI-HDL act)
CCCCN(CC)CCCNC(=O)c1cc2c(-c3ccc(OC)c(OC)c3)nn(C)c2s1	none
O=C(Nc1cccc(O)c1)c1cnn2cccnc12	AHR act 50.1
CCOc1ccc2nc(S(=O)(=O)NC(=O)C3(C)CCN3C(=O)CCc3cccs3)sc2c1 (stereo not drawn)	none (no result: JMJD2C inh, SR-BI DiI inh, SR-BI DiI-HDL act, AHR act)
COc1cccc(-c2cc(C(F)(F)F)n3nc(C(=O)Nc4c(C)n(C)n(-c5ccccc5)c4=O)cc3n2)c1	SR-BI DiI inh 78
COc1cnn(-c2ccc(Br)cc2)c(=O)c1SCc1ccccc1	none
COc1cc(OC)cc(C(=O)Nc2nc3ccc(S(C)(=O)=O)cc3s2)c1	AHR act 49
CC(=O)n1nc(-c2ccccc2)cc1-c1ccccc1	AHR act 58.0
CC1(C(=O)NS(=O)(=O)c2ccc(C#N)cc2)CCN1C(=O)C1CCCCC1 (stereo not drawn)	none (no result: JMJD2C inh, SR-BI DiI inh, SR-BI DiI-HDL act, AHR act)
Cc1cc(C(=O)NC(C)c2ccc3c(c2)OCO3)cs1 (stereo not drawn)	none
Oc1ccccc1-c1nc2c3ccccc3c3ccccc3c2[nH]1	AHR act 53

Screening results from PubChem BioAssay.
